Test results taken from ChEMBL document CHEMBL1126093, “Structural features of substituted purine derivatives compatible with depletion of human O6-alkylguanine-DNA alkyltransferase” (J Med Chem, 1992).
The source made the active and inactive calls. The rule behind the calls is not given here.

Columns and labels:
[1] = target: T1, Methylated-DNA--protein-cysteine methyltransferase (Homo sapiens) (UniProt P16455); experiment: Inhibitory activity against alkyl transferase in HT-29 cells; format: cell-based
T1 sequence (whole entry): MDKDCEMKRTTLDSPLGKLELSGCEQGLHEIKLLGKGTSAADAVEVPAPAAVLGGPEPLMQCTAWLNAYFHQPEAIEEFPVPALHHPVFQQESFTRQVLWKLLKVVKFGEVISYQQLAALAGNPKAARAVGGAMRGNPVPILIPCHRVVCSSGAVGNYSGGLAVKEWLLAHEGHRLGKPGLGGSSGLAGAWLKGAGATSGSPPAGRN
Method in brief: (§1)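 HT29 cells plated at 5 × 10⁶ per T75 flask and grown 3 days. Medium then replaced with medium holding increasing derivative concentrations (range 0.05–400 μM where soluble) for 4 h. Cells rinsed with PBS, harvested, frozen at -80 °C, then extracted. AGT activity assayed by O⁶-[³H]methylguanine loss from [³H]methylated DNA. 50% inactivation dose taken from plots; at least duplicates.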

[2] = target: T1, Methylated-DNA--protein-cysteine methyltransferase (Homo sapiens); experiment: In vitro inhibition of human alkyl transferase in HT-29 cell-free extracts.
Method in brief: (§2)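 HT29 crude cell extract incubated 30 min with derivative (0–400 μM, from 100 mM DMSO stocks) in 50 mM Tris-HCl pH 7.5, 0.1 mM EDTA, 5 mM DTT. Remaining AGT activity measured as loss of O⁶-[³H]methylguanine from [³H]methylnitrosourea-methylated calf thymus DNA. Dose for 50% inactivation read from %-activity-remaining vs dose plots; at least duplicates averaged.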

[3] = target: T1, Methylated-DNA--protein-cysteine methyltransferase (Homo sapiens); experiment: Inhibitory activity against alkyl transferase in HT-29 cell-free extracts; inactive; method in brief: as §2
[4] = target: T1, Methylated-DNA--protein-cysteine methyltransferase (Homo sapiens); experiment: The compound was tested for its inhibitory activity against alkyl transferase in HT-29 cells; inactive; format: cell-based; method in brief: as §1

SMILES	ED50 [1]	ED50 [2]	ED50 [3]	ED50 [4]
Nc1nc(OCc2ccccc2)c2ncn([C@H]3C[C@H](O)[C@@H](CO)O3)c2n1	0.5 µM	2 µM	–	–
CCOC(=O)Cn1cnc2nc(N)nc(OCc3ccccc3)c21	–	–	inactive	–
Nc1nc(OCc2ccccc2)c2c(ncn2CC(=O)O)n1	–	–	–	inactive
Cc1ccc(CSc2[nH]c(N)nc3ncnc2-3)cc1	–	–	inactive	–
Nc1nc(OCc2ccccc2)c2ncn(CC(=O)O)c2n1	–	157 µM	–	inactive
CCC(O)Cn1cnc2c(OCc3ccccc3)nc(N)nc21 (centres undefined)	2 µM	13 µM	–	–
Nc1nc(OCc2ccc(F)cc2)c2[nH]cnc2n1	0.05 µM	0.2 µM	–	–
Nc1nc(SCc2ccccc2)c2[nH]cnc2n1	–	–	inactive	–
COc1nc(N)nc2nc[nH]c12	120 µM	350 µM	–	–
Nc1nc(OCc2ccc(Cl)cc2)c2ncn(C3O[C@H](CO)[C@@H](O)[C@H]3O)c2n1 (some centres undefined)	5 µM	10 µM	–	–
Cc1ccc(COc2nc(N)nc3c2ncn3C2O[C@H](CO)[C@@H](O)[C@H]2O)cc1 (some centres undefined)	3 µM	9 µM	–	–
N#CCn1cnc2c(OCc3ccccc3)nc(N)nc21	0.8 µM	13 µM	–	–
CCC(O)Cn1cnc2nc(N)nc(OCc3ccccc3)c21 (centres undefined)	–	–	inactive	–
NC(=O)Cn1cnc2c(OCc3ccccc3)nc(N)nc21	7.5 µM	47 µM	–	–
Cc1ccc(COc2nc(N)nc3nc[nH]c23)cc1	0.08 µM	0.2 µM	–	–
C=CCOc1nc(N)nc2nc[nH]c12	4 µM	20 µM	–	–
Nc1nc(SCc2ccc([N+](=O)[O-])cc2)c2ncn([C@@H]3O[C@H](CO)[C@@H](O)[C@H]3O)c2n1	–	–	inactive	–
N#CCn1cnc2nc(N)nc(OCc3ccccc3)c21	–	–	inactive	–
Nc1nc(OCc2ccc(Cl)cc2)c2[nH]cnc2n1	0.08 µM	0.2 µM	–	–
NC(=O)Cn1cnc2nc(N)nc(OCc3ccccc3)c21	–	–	inactive	–
Nc1nc(O)c2c(ncn2Cc2ccccc2)n1	–	–	inactive	–
c1ccc(COc2[nH]cnc3ncnc2-3)cc1	36 µM	85 µM	–	–
CCOC(=O)Cn1cnc2c(OCc3ccccc3)nc(N)nc21	3 µM	30 µM	–	–
Nc1nc(OCc2ccccc2)c2ncn(C3O[C@H](CO)[C@@H](O)[C@H]3O)c2n1 (some centres undefined)	2 µM	11 µM	–	–
